Assay results taken from PMC7684530 (European Journal of Medicinal Chemistry, 2020).
“Also recorded” adds a separate entry of the source.

Columns and labels:
PqsR [1] = biological target: T1, PqsR (Pseudomonas aeruginosa, UniProt Q9I4X0); experiment: 10 μM spot test in the PAO1-L mCTX:PpqsA-lux bioreporter; format: cell-based, Pseudomonas aeruginosa PAO1-L; settings: 10 μM ligand concentration
T1 sequence (Q9I4X0 1-332): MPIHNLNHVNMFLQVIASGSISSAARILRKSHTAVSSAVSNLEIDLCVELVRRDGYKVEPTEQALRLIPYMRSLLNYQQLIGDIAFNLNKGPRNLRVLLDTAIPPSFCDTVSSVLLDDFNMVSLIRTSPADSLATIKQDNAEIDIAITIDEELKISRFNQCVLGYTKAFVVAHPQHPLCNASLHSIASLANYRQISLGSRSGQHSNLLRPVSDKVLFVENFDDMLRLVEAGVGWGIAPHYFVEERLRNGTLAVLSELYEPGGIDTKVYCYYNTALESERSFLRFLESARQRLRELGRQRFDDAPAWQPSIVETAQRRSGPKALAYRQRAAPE
How it was run: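 Single-concentration screen of the PAO1-L mCTX:PpqsA-lux strain in LB. The reporter was grown overnight at 37 °C to OD600 2.0–3.0 and diluted to OD600 0.02. A 20 μM compound solution in LB was mixed 1:1 with the cells (final 10 μM) in at least three wells. OD600 and luminescence were read every 30 min at 37 °C over 24 h. Activity (luminescence/OD600) was taken at the luminescence peak and compared with the DMSO control.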

PqsR [2] = biological target: T1, PqsR; experiment: PqsR bioreporter assay; format: cell-based, Pseudomonas aeruginosa PAO1-L; settings: for activity: read-out: IC50 value in PAO1-L
How it was run: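 Dose-response of the PAO1-L mCTX:PpqsA-lux reporter. Ten compound concentrations in LB came from two tenfold dilution series and were mixed 1:1 with PAO1-L diluted to OD600 0.02, giving final 31.6 μM to 1 nM, in triplicate. The plate was kinetically read at 37 °C over 24 h for OD600 and luminescence every 30 min. Values were taken at the luminescence peak (8–9 h), and log concentration was plotted against RLU/OD600.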

[3] = Solubility in the cytotoxicity test buffer; format: physicochemical; settings: this concentration = 100 μM
[4] = system: A549 lung epithelial cells; experiment: Cytotoxicity; format: cell-based, human; settings: 0.1 to 100 μM, 16 h

SMILES	activity when screened at 10 μM (in words) (PqsR [1])	activity (PqsR [2])	further results
Cc1nc(Cn2cnc3ccc(Cl)cc3c2=O)cs1 [Compound 8, 6-Chloro-3-((2-methylthiazol-4-yl)methyl)quinazolin-4(3H)-one]		> 50%	
O=c1c2cc(Cl)ccc2ncn1Cc1csc(C(F)(F)F)n1 [Compound 9, 6-Chloro-3-((2-(trifluoromethyl)thiazol-4-yl)methyl)quinazolin-4(3H)-one]		> 50%	
CCc1nc(Cn2cnc3ccc(Cl)cc3c2=O)cs1 [Compound 10, 6-Chloro-3-((2-ethylthiazol-4-yl)methyl)quinazolin-4(3H)-one]		> 50%	
CC(C)(C)c1nc(Cn2cnc3ccc(Cl)cc3c2=O)cs1 [Compound 12, 3-((2-(Tert-butyl)thiazol-4-yl)methyl)-6-chloroquinazolin-4(3H)-one]			activity in PAO1-L compared with 32 (PqsR [2]; ratio of IC50 values, strain PAO1-L): seven-fold stronger activity
CCCCCc1nc(Cn2cnc3ccc(Cl)cc3c2=O)cs1 [Compound 18, 6-Chloro-3-((2-pentylthiazol-4-yl)methyl)quinazolin-4(3H)-one]			solubility in the test buffer [3]: neither compound was fully soluble above this concentration; cytotoxic concentration (no significant toxicity up to; LD50 not reached) [4]: > 100 µM
CCCCCCc1nc(Cn2cnc3ccc(Cl)cc3c2=O)cs1 [Compound 19, 6-Chloro-3-((2-hexylthiazol-4-yl)methyl)quinazolin-4(3H)-one]			solubility in the test buffer [3]: neither compound was fully soluble above this concentration; cytotoxic concentration (no significant toxicity up to; LD50 not reached) [4]: > 100 µM
O=c1c2cc(Cl)ccc2ncn1Cc1csc(-c2ccc([N+](=O)[O-])cc2)n1 [Compound 23, 6-Chloro-3-((2-(4-nitrophenyl)thiazol-4-yl)methyl)quinazolin-4(3H)-one]	inactive	> 50%	
COCCNc1nc(Cn2cnc3ccc(Cl)cc3c2=O)cs1 [Compound 24, 6-Chloro-3-((2-((2-methoxyethyl)amino)thiazol-4-yl)methyl)quinazolin-4(3H)-one]	no inhibition	> 50%	
CC1CCN(c2ncc(Cn3cnc4ccc(Cl)cc4c3=O)s2)CC1 [Compound 27, 6-Chloro-3-((2-(4-methylpiperidin-1-yl)thiazol-5-yl)methyl)quinazolin-4-(3H)-one]		> 50%	
COCCNc1ncc(Cn2cnc3ccc(Cl)cc3c2=O)s1 [Compound 31, 6-Chloro-3-((2-((2-methoxyethyl)amino)thiazol-5-yl)methyl)quinazolin-4-(3H)-one]		> 50%	
CCCCCc1nc(Cn2cnc3cc(Cl)ccc3c2=O)cs1 [Compound 33, 7-Chloro-3-((2-pentylthiazol-4-yl)methyl)quinazolin-4(3H)-one]	inactive	> 50%	
O=c1c2cc(Cl)ccc2ncn1Cc1cnc(Cl)s1 [Compound 34, 6-Chloro-3-((2-chlorothiazol-5-yl)methyl)quinazolin-4(3H)-one]		> 50%	
CC(C)c1ncc(Cn2cnc3ccc(Cl)cc3c2=O)s1 [Compound 35, 6-Chloro-3-((2-isopropylthiazol-5-yl)methyl)quinazolin-4(3H)-one]	inactive; also recorded: inactivity	> 50%	

The next lines start with results.

activity when screened at 10 μM (in words) (PqsR [1])	activity (PqsR [2])	SMILES	further results
inactive; also recorded: inactivity		CC(C)c1noc(Cn2cnc3ccc(Cl)cc3c2=O)n1 [Compound 7]	
	> 50%	N#CCc1nc(Cn2cnc3ccc(Cl)cc3c2=O)cs1 [Compound 11, 2-(4-((6-Chloro-4-oxoquinazolin-3(4H)-yl)methyl)thiazol-2-yl)acetonitrile]	
inactive	> 50%	NC(N)=Nc1nc(Cn2cnc3ccc(Cl)cc3c2=O)cs1 [Compound 26, 2-(4-((6-Chloro-4-oxoquinazolin-3(4H)-yl)methyl)thiazol-2-yl)guanidine]	
	> 50%	O=c1c2cc(Cl)ccc2ncn1Cc1cnc(NC2CCCCC2)s1 [Compound 28, 6-Chloro-3-((2-(cyclohexylamino)thiazol-5-yl)methyl)quinazolin-4-(3H)-one]	
	> 50%	CN(CCO)c1ncc(Cn2cnc3ccc(Cl)cc3c2=O)s1 [Compound 29, 6-Chloro-3-((2-(2-hydroxyethyl(methyl)amino)thiazol-5-yl)methyl)quinazolin-4-(3H)-one]	
	> 50%	CCCCNc1ncc(Cn2cnc3ccc(Cl)cc3c2=O)s1 [Compound 30, 3-((2-(Butylamino)thiazol-5-yl)methyl)-6-chloroquinazolin-4(3H)-one]	
